Activity calls are given as the source filed them. No cut-off for these calls is given here.
Tests used:
Rattus norvegicus [1] = species: Rattus norvegicus; experiment: Antiandrogenicity in male rat assessed as inhibition of increase in ventral prostate weight using 1.2 mg testosterone at 10 mg; assay type: functional, Prostate gland
Rattus norvegicus [2] = species: Rattus norvegicus; experiment: Androgenicity in male rat at 10 mg; assay type: functional, organism-based
Rattus norvegicus [3] = species: Rattus norvegicus; experiment: Antiandrogenicity in male rat assessed as inhibition of increase in seminal vesicle weight using 1.2 mg testosterone at 10 mg; assay type: functional
Rattus norvegicus [4] = species: Rattus norvegicus; experiment: Antiandrogenicity in male rat assessed as inhibition of increase in levator ani weight using 1.2 mg testosterone at 10 mg; assay type: functional
Oryctolagus cuniculus [5] = species: Oryctolagus cuniculus; experiment: Progestational activity in rabbit at 0.1 to 10 mg by clauberg assay; assay type: functional, organism-based
How it was run: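 Clauberg assay in rabbits: progestational response scored after test steroid at dose levels of 0.1, 1.0 and 10.0 mg.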

Rattus norvegicus [6] = species: Rattus norvegicus; experiment: Antiandrogenicity in male rat assessed as inhibition of increase in ventral prostate weight using 2.4 mg testosterone at 10 mg; assay type: functional, Prostate gland
Rattus norvegicus [7] = species: Rattus norvegicus; experiment: Antiandrogenicity in male rat assessed as inhibition of increase in levator ani weight using 2.4 mg testosterone at 10 mg; assay type: functional
Rattus norvegicus [8] = species: Rattus norvegicus; experiment: Androgenicity in male rat at 0.1 to 10 mg; assay type: functional, organism-based
Rattus norvegicus [9] = species: Rattus norvegicus; experiment: Antiandrogenicity in male rat assessed as inhibition of increase in seminal vesicle weight using 2.4 mg testosterone at 10 mg; assay type: functional
Oryctolagus cuniculus [10] = species: Oryctolagus cuniculus; experiment: Antiprogestational activity in rabbit at 0.4 mg by anti-clauberg assay; assay type: functional, organism-based
How it was run: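 Rabbit anti-Clauberg (antiprogestational) assay: test steroid given at 20.0 mg against a progesterone challenge of 0.4 mg. Run by Mason Research Institute for the NIH Contraceptive Development Branch.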

SMILES: C[C@]12CC[C@@H]3[C@H]4CCC(=O)[C@H]5C(C[C@H]3[C@@H]1CCC2=O)[C@@H]45 (stereo partly drawn)
- inhibition (INH) (Rattus norvegicus [1]): <20%
- Activity (Rattus norvegicus [2]): Active
- inhibition (INH) (Rattus norvegicus [3]): <20%
- inhibition (INH) (Rattus norvegicus [4]): <20%

SMILES: CC(=O)[C@H]1CC[C@H]2[C@@H]3CC4[C@@H]5[C@H]4C(=O)CC[C@]5(C)[C@H]3CC[C@]12C (stereo partly drawn)
- Activity (Oryctolagus cuniculus [5]): inactive

SMILES: CC(=O)O[C@H]1CC[C@H]2[C@@H]3CC4[C@@H]5[C@H]4C(=O)CC[C@]5(C)[C@H]3CC[C@]12C (stereo partly drawn)
- inhibition (INH) (Rattus norvegicus [6]): <20%
- inhibition (INH) (Rattus norvegicus [7]): <20%
- inhibition (INH) (Rattus norvegicus [1]): <20%
- inhibition (INH) (Rattus norvegicus [3]): <20%
- Activity (Rattus norvegicus [8]): Active
- inhibition (INH) (Rattus norvegicus [9]): <20%
- inhibition (INH) (Rattus norvegicus [4]): <20%

SMILES: CC(=O)[C@H]1CC[C@H]2[C@@H]3CCC4=CC(=O)CC[C@]4(C)[C@H]3CC[C@]12C
- Activity (Oryctolagus cuniculus [10]): inactive

Reference: ChEMBL document CHEMBL3272014, “Synthesis and biological inactivity of some 4alpha,6-cyclo steroids” (1976)
